Our source for the cytotoxicity values is ChEMBL document CHEMBL4513216, “Probing the Open Global Health Chemical Diversity Library for Multistage-Active Starting Points for Next-Generation Antimalarials” (ACS Infect Dis, 2020).

Molecules are shown by their SMILES.

The nature of the series: Toxicity liver stage against HepG2, at 10uM. The class given is cell-based. Further details: test concentration 10 uM, cell line HepG2-A16-CD81EGFP. The following applies: human, HepG2-A16-CD81EGFP cells; read-out: INHIBITION
The essentials:
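Uninfected HepG2-A16-CD81EGFP cells, 3 × 10^3 per well, 1536-well, plated on prespotted compound at 10 μM final, parasite-free screening media added to match infected plates; puromycin 10 μM positive, DMSO 0.5% negative; run in parallel with 48 h PbLuc assay at 37 °C, 5% CO2; viability by CellTiter-Glo luminescence, normalized to controls.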
Consider `O=C(CCc1ccccc1)N1C[C@H]2CCN[C@H]2C1`, for which the cytotoxicity at 10 µM is -4.22%. Then `CCC(=O)Nc1ccccc1Sc1nc(Br)nn1C`, with 3.28%; and `Cc1cnn(C2CN(c3nc(-c4ccncc4)nc4c3CCC4)C2)c1`, with -46%.

`O=C(c1nnn(-c2ccc(Cl)cc2)n1)N(CCO)Cc1ccccc1`: the cytotoxicity at 10 µM was -1.9%. The result for `O=C(c1ccncn1)N1CCC[C@]2(C[C@H](OCC3CC3)CO2)C1` reads -81.9%; that for `N#Cc1cccc(CN2CC[C@@H]3[C@@H]2CC(=O)N3CCN2CCCC2)c1`, -84.4%. Then `CCN1C[C@@H]2[C@@H](OC)CCN(C(=O)Cc3ccsc3)[C@@H]2C1`, with 0.11%; and `COC(=O)c1cccc(CNC(=O)NCCC(F)(F)F)c1`, with -0.247%; and `COc1cn(CC(N)=O)c(CSc2nc(C)cc(C)n2)cc1=O`, with -30.2%. Then `O=C(c1cc(F)ccc1F)C1CCN(C(=O)c2cccnc2O)CC1`, with -3.99%. Take `CC1=Nc2c(c(=O)[nH]n2C(C)C)C(c2ccsc2)S1` (centres undefined): the cytotoxicity at 10 µM is -2.92%. Consider `NC(=O)c1cccc(CS(=O)(=O)CC(O)Cn2cccn2)c1` (centres undefined), for which the cytotoxicity at 10 µM was -2.45%. Then `O=C(CO)N1C[C@@H]2CC[C@H]1CN(C1Cc3ccccc3C1)C2`, with -11.3%. Take `O=C(NCCNc1ncccn1)C1CCN(C(=O)NC2CC2)CC1`: the cytotoxicity at 10 µM was -14.5%.

With `Cc1ccc(CNc2nc(O)cc(C3CC(=O)N(C)C3)n2)cc1` (centres undefined), the cytotoxicity at 10 µM was -17.8%. Then `CN(C)CCNC(=O)C1Cc2nc(-c3ccsc3)sc2N1CC1CC1` (centres undefined), with 3.54%; and `Cn1cc(CN2CCn3cc(CNC(=O)CC4CC4)nc3C2)cn1`, with -83.3%. Consider `N#Cc1c(Cl)nsc1NCCCN1C(=O)COc2ccccc21`, for which the cytotoxicity at 10 µM was found to be 22.2%.

For the compound `CN(CC1(O)CCCC1)C(=O)c1cccc(Nc2cnccn2)c1`, the cytotoxicity at 10 µM was -4.27%. Then `COc1ccccc1OCCNCc1c(C(C)C)nn(C)c1N(C)C`, with -12.8%; and `O=C(c1cccnc1O)N1CCOC(Cc2cccc(C(F)(F)F)c2)C1` (centres undefined), with 2.26%; and `CCC1c2ccsc2CCN1C(=O)NCCNc1ncccn1` (centres undefined), with -13.6%.

On to `CCC(C)NC(=O)CN1CCC2(CC1)OCCO2` (centres undefined), for which the cytotoxicity at 10 µM was -4.92%.

`c1cc(C2CC2)n2cnc(C3CN(Cc4nccs4)CCO3)c2c1` (centres undefined): the cytotoxicity at 10 µM is 1.49%. As to `Cc1ccc(O)c(CN(CCCn2ccnc2)Cc2ccc(C)s2)c1`, the cytotoxicity at 10 µM was -25.8%. Then `O=C1CN(Cc2ccc3ccccc3n2)CCN1C1CCCC1`, with -3.45%. Then `CCN(CC)Cc1ccc(C(=O)NC2CCc3cc(Br)ccc32)o1` (centres undefined), with -3.3%; and `CNC(C)Cc1ccccc1Sc1ccc(O)cc1` (centres undefined), with 2.73%; and `O=C(c1cc(F)cc(Cl)c1)N1CCN(CCO)[C@@H]2CS(=O)(=O)C[C@@H]21`, with -2.24%.

Turning to `COc1ccsc1C(=O)N1CCCC1c1c(C)nn(C)c1OC` (centres undefined), the cytotoxicity at 10 µM was -0.561%.

For the compound `COc1cccc([C@H]2CN(C(C)=O)[C@@H]3CCN(Cc4ccsc4)C[C@H]23)c1`, the cytotoxicity at 10 µM is -9.19%. The result for `CCC(CO)N(Cc1ccsc1)Cc1ccccc1C(=O)O` (centres undefined) reads -14.4%; that for `O=C(C1CC1)N1CCc2c(ncnc2NCCc2nc3c(s2)CCC3)C1`, -1.05%; that for `N#Cc1ccc(OC[C@]23COC[C@H]2CN(c2ncccn2)C3)nc1`, -1.84%. The result for `CCCN1CCCn2nc(CNS(=O)(=O)c3ccc(F)cc3)cc2C1` reads -8.57%.

Take `Cc1cccc(C(=O)NCC(O)c2ccc(F)cc2F)c1` (centres undefined): the cytotoxicity at 10 µM was found to be 6.27%. The result for `Cc1cc2nc(C(C)C)cc(NCCc3cccn3C)n2n1` reads 0.407%; that for `CN1CCN(CCC(F)(F)C(F)F)CC12CCNC(=O)CC2` (centres undefined), -39.7%; that for `Cc1c(C(=O)O)sc2nc(Cc3ccccc3)nc(N)c12`, -0.924%.
